SR-BI HDL uptake = inhibitors of SR-BI mediated HDL lipid uptake, primary screen, ldlA[mSR-BI] cells, fluorescence, single point; inhibition, % at 12.5 µM; ldlA[mSR-BI] CHO cells, DiI-HDL uptake fluorescence, 3 h; Scavenger receptor class B member 1 (Mus musculus), Q61009; hit rate 0.96% among 320,000;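 active means mean replicate inhibition of at least 70% and a set share of replicates each scoring 70 or more; inconclusive means meets just one of the two criteria; inactive means fails both criteria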;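 further: 0% = median of neutral control wells and 100% = median of positive control wells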
UBC13 inh = UBC13 polyubiquitin chain formation inhibitors, primary screen, biochemical, TR-FRET, uHTS; Ubiquitin-conjugating enzyme E2 N (Homo sapiens), P61088; inhibition, % at 20 µM; hit rate 0.47% among 330,000; AID 485273, 2010; in the data active means inhibition above about 45%, passing the limit was not always enough; inconclusive means no clear call, values can overlap the other calls
Target sequence (P61088 whole entry, looked up): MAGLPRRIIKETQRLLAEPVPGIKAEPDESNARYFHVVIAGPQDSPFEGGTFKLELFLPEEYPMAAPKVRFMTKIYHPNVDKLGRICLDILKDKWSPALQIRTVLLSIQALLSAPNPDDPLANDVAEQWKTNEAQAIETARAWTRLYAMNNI
Neddyl block = inhibitors of cullin neddylation, primary screen, biochemical, TR-FRET, uHTS, NAE and Ubc12. hit rate 0.58% among 360,000. inhibition, % at 25 µM. AID 651699, 2012. NEDD8-conjugating enzyme Ubc12 (Homo sapiens) + NEDD8-activating enzyme E1 regulatory …; in the data active means inhibition above about 36%
SR-BI uptake up = activators of SR-BI mediated DiI-HDL uptake, primary screen, ldlA[mSR-BI] CHO cells, DiI fluorescence. 3 h; 100 = double the neutral-control signal. activation, % at 12.5 µM. hit rate 0.096% among 320,000;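 active means mean replicate activation of at least 60% and every replicate at or above 60%; inconclusive means mean or all-replicate condition met, but not both; inactive means mean below 60% and not all replicates reaching 60%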;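 further: 0% = median plate neutral-control signal and 100% = twice that signal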
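System: LDL receptor-deficient CHO ldlA cells overexpressing murine SR-BI | Timing: 3 h uptake period with compound, 37 °C | Medium: HEPES-buffered (25 mM, pH 7.4) F12 plus 0.5% BSA | Dosing: Single-point compound dose | Signal: Bottom-read fluorescence, 550/595 nm | Read-out: Retained DiI signal reflecting DiI-HDL uptake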
An asterisk follows results filed as active; u = inconclusive; x = not tested or not shown. Rows were chosen to be rich in hits. Some 1.9% of all compounds tested hit in one or more screens of this group.

SMILES	SR-BI HDL uptake	UBC13 inh	Neddyl block	SR-BI uptake up
COc1ccc(-c2csc(N(CC3CCCO3)C(=O)c3ccccc3)n2)cc1 (stereo not given)	51	-3	-3	-51
COC(=O)C1=C(C(=O)OC)SC(=C2C(=S)C(C)(C)N(C(=O)C3CC3)c3ccccc32)S1	97*	-80	-36	-97
CN(CCCn1cnc2c(OCc3ccccc3)ncnc21)Cc1ccco1	x	x	0	x
COc1ccc2oc(C(=O)OCC(=O)N(C)CC(=O)Nc3ccc(C)cc3)c(C)c2c1	27	6	41*	-27
COc1ccc(S(=O)(=O)NC(C)C(=O)NCc2ccccn2)cc1OC (stereo not given)	x	4	-3	x
CCOC(=O)C1=C(COC(=O)/C=C/c2ccc(SC)cc2)NC(=O)NC1C (stereo not given)	54	6	51*	-54
COc1cccc(NC(=O)Cc2nc(-c3ccccc3)sc2-c2ccc(C)cc2)c1	86*	-5	-66	-86
CC(=O)N1CCOCC1c1cc(C(=O)Nc2ccccc2)no1 (stereo not given)	x	x	5	x
Oc1c(N=Nc2ccccn2)ccc2ccccc12	134*	-61	-32	-134
Clc1cccc(-c2cc3nc4c(c(N5CCN(c6cnccn6)CC5)n3n2)CCCC4)c1	x	8	x	x
CCOn1c(=O)c[n+]([O-])c2ccccc21	-9	-13	49*	9
Cc1sc(NC(=O)c2ccco2)c(CN2CCN(c3ccccn3)CC2)c1C	37	4	45*	-37
CCOC(=O)C1=C(C)N=C2SCCC(=O)N2[C@@H]1c1cccs1	-292	0	-8	292*
CC1CCc2c(sc(NC(=O)c3cccn3C)c2C(N)=O)C1 (stereo not given)	81*	-12	6	-81
CCc1cc(=O)oc2cc(OCC(=O)N3CCC(C(=O)O)CC3)ccc12	-15	-1	34	15
CC(C)(C)c1ccc(CC(=O)N2CCC2(C)C(=O)Nc2cccc3c2CCCC3)cc1 (stereo not given)	x	x	6	x
CC(=O)Nc1cccc(NC(=O)Cc2nc(-c3ccccc3)sc2-c2ccc(C)cc2)c1	60	-6	-86	-60
COc1cc([N+](=O)[O-])ccc1NC(=O)Nc1ccc2c(c1)OCCO2	97*	13	-17	-97
O=C(O)CSCC(=O)N1CCN(c2nc3cc(Cl)ccc3s2)CC1	-12	11	0	12
CC(=O)c1cccc(NC(=O)NNC(=O)c2ccc3ccccc3c2)c1	-22	8	-1	22
CCn1ncc(C(=O)Nc2ccc([N+](=O)[O-])cc2OC)c1C	12	-18	-9	-12
CCCCC1OC23CCCCC2C(C#N)(C(=N)O3)C1(C#N)C#N (stereo not given)	-81	8	x	81*
COc1ccc2c(C)nc(Nc3nc(-c4ccccc4)cc(=O)[nH]3)nc2c1	78*	-20	8	-78
CCCc1ccc(OCc2ccc(C(=O)O)o2)c(OC)c1	-16	11	-2	16
COCCCNc1nc2ccccc2nc1NS(=O)(=O)c1ccc(C)c(C)c1	-14	-3	42*	14
COC(=O)c1[nH]c2cccc(OC)c2c1NC(=O)CN1CCN(c2cccc(OC)c2)C(C)C1 (stereo not given)	13	9	48*	x
O=C(N/N=C/c1cc(Br)cc(Cl)c1O)c1ccc2c(c1)OCO2	132*	-11	x	-132

Screens: PubChem, several laboratories
